Screens as filed in PubChem.
HIV Env fusion = blocks HIV Env-driven cell-cell fusion | HeLa-JRFL Env/CEM21 cell fusion, luciferase | inhibition, % at 12.3 µM | hit rate 1.1% among 360,000 | AID 651610;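 active means mean replicate inhibition score of at least 50 and every replicate individually at or above 50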;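 further: 0% = plate neutral controls and 100% = maraviroc near 300 nM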
DENV2 CPE rescue = protects cells from dengue virus 2 cytopathic effect | DENV2-infected cells, cytopathic effect rescue, plate reader | CPE inhibition, % at 9.99 µM | hit rate 1.7% among 350,000 | AID 651640; in the data active means CPE inhibition above about 20%, passing the limit was not always enough; tested in BHK-21 cells;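 further: 0% = median of neutral control wells and 100% = median of positive control wells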
rRNA inh HTS = inhibits bacterial ribosomal RNA function over humanized ribosomes; GFP signal change (wild-type ribosome), % (test concentration not listed); E. coli WT GFP vs humanized-ribosome RFP mutants, fluorescence, 24 h; active compounds read low; DMSO median 0, no signal -100; AID 720706; hit rate 1.6% among 350,000;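 active means significant combined selectivity score with lowered wild-type GFP, culture density cut under 30%, mutant RFP and density less affected; inactive means any of these conditions unmet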
PglD inh = blocks C. jejuni PglD acetyltransferase activity; purified PglD enzyme, DTNB colorimetric CoA detection; inhibition, % at 12.5 µM; hit rate 0.098% among 360,000; in the data active means inhibition above about 16%, passing the limit was not always enough
FN deposition inh = fibronectin deposition inhibition | AH1F fibroblasts, Alexa488-fibronectin deposition fluorescence, overnight | inhibition, % at 12.6 µM | hit rate 0.086% among 350,000 | AID 743247;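 active means mean inhibition across replicates of 30% or more, regardless of how many single replicates reach that level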;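 further: positive control wells lacked labelled fibronectin entirely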
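Assay system: AH1F fibroblasts / Quantity: 10000 cells per well / Medium: DMEM plus 2% serum, read in PBS / Reagent: labelled fibronectin 24 nM / Dosing: single dose, pinned / Times: 1 h cell attachment, overnight exposure to compound and label / Signal: fluorescence, ex 485 nm, em 525 nm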
PGC1a acetyl inh = modulators of PGC1a acetylation. inhibition, % at 15.6 µM. U2OS PGC1a acetylation, AlphaScreen anti-acetyl-lysine; with virally co-expressed GCN5 acetyltransferase. hit rate 0.17% among 350,000;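 active means every replicate shows inhibition of at least 40%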;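 further: 0% = neutral control wells and 100% = positive control wells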
Numbers without * were called inactive; ? = inconclusive; nt = no result shown; [ ] = dose if it differs, or a comment. Only some compounds are listed: those with a hit (about 3.5% of all), similar ones and a draw of the others.

SMILES | HIV Env fusion | DENV2 CPE rescue | rRNA inh HTS | PglD inh | FN deposition inh | PGC1a acetyl inh
COC(=O)N1C(=O)[C@](c2ccsc2)(C(C)C)N1C(=O)OC | -19 | 48* | 20 | 7 | -2 | 8
COc1ccc2c3c([nH]c2c1)[C@@H](CO)N(C)CC31CN(S(=O)(=O)c2cn(C)cn2)C1 | nt | 9 | 5 | nt | nt | -1
Nc1nnc(CC(=O)N/N=C/c2ccccc2OCc2ccccc2F)s1 | 21 | 3 | -6 | nt | -2 | nt
O=C(c1cccc(F)c1)N1CC2(C1)[C@H](c1ccccc1)[C@H](CO)N2C(=O)C1CC1 | nt | 34* | -5 | nt | -7 | 6
CN(C)C(=O)C[C@@H]1CC[C@H](NC(=O)C2CCC2)[C@@H](CO)O1 | -6[16.7 µM] | 4 | 4 | 2 | nt | -7
C[C@@H]1CN([C@H](C)CO)C(=O)c2cc(NC(=O)CCC(F)(F)F)ccc2O[C@@H]1CN(C)C(=O)Nc1ccc(C(F)(F)F)cc1 | nt | 20 | -12 | 6 | nt | -2
CCCNC(=O)C[C@@H]1C[C@H]2c3cc(NC(=O)c4cccnc4)ccc3O[C@H]2[C@H](CO)O1 | 71*[16.7 µM] | -5 | 0 | -3 | 8 | -3
COc1ccc(CN(C)C[C@H]2Oc3c(NC(=O)Nc4c(C)noc4C)cccc3C(=O)N([C@@H](C)CO)C[C@@H]2C)cc1 | nt | 1 | 2 | 2 | nt | -6
CCC(=O)N1[C@H](CO)[C@H](c2ccc(C3=CCCC3)cc2)[C@H]1CNC1CCCC1 | nt | 14 | 3 | nt | 8 | nt
O=C(NCc1cccnc1)c1ccccc1NS(=O)(=O)c1ccc(F)cc1 | -17 | 17 | 2 | -4 | 10 | -2
c1ccc2c(N3CCCCC3)ncnc2c1 | 70* | nt | nt | 3 | 8 | -6
CCCC(=O)Nc1ccc2c(c1)C(=O)N(C)C[C@H](OC)[C@@H](C)CN(Cc1ccncc1)[C@H](C)CO2 | nt | nt | -2 | nt | -9 | -11
COc1ccc(C(=O)c2cnc3ccccc3c2-c2ccccc2)cc1 | 91* | nt | nt | 5 | nt | 8
Cc1ccc(NS(=O)(=O)c2ccc3c(c2)NC(=O)CCS3)cc1C | 13 | 5 | -26* | 8 | 2 | -9
O=C(NCC(=O)N(Cc1cccs1)C(C(=O)NC1CCCCC1)c1ccco1)c1ccco1 (stereo not given) | nt | nt | nt | 3 | nt | -8
CC[n+]1c(/C=C/N(C)c2ccccc2)oc2ccc(F)cc21 | 18 | nt | nt | 0 | -2 | nt
[N-]=[N+]=Nc1ccccc1C[C@@]1(C(=O)NCc2ccccc2)N=C(c2ccc(OCCCO)cc2)O[C@@H]1c1ccccc1N=[N+]=[N-] | 59*[16.7 µM] | 6 | nt | -5 | nt | -16
CC1C=NC(S(=O)(=O)N2CC[C@H]3[C@@H](CO)N(C)c4ccc(-c5ccc(F)cc5)cc4[C@H]32)=N1 (stereo not given in full) | nt | -6 | -5 | 4 | -9 | 1
CCC(=O)N1CC(=O)N2[C@H](C1)[C@@H](c1ccc(-c3cccnc3)cc1)[C@@H]2CO | nt | 0 | 1 | nt | nt | -21
COCc1cc(/C=N\NC(=O)COc2ccccc2)ccc1OC | -7 | ? | -27* | nt | 6 | nt
COCCNC(=O)C[C@@H]1C[C@H]2c3cc(NC(=O)Cc4ccncc4)ccc3O[C@H]2[C@@H](CO)O1 | 0[16.7 µM] | 5 | 3 | 6 | nt | 17
CCc1nc2ccc(C(=O)N3CCN(c4ccc([N+](=O)[O-])cc4)CC3)cc2nc1CC | 12 | 4 | -23* | -2 | -3 | nt
NNc1nc2sc3c(c2c(=O)n1Cc1ccccc1)CCC3 | 18 | -1 | -34* | 11 | -11 | 21
COc1ccc(S(=O)(=O)N2CCCCCC2)cc1C(=O)N(C)Cc1ccc(C(C)(C)C)cc1 | nt | 59* | -24 | -3 | -10 | -15
O=C(Nc1ccc2c(c1)OCO2)N[C@@H]1CC[C@@H](CC(=O)N2CCN(c3ccccc3)CC2)O[C@H]1CO | -3[16.7 µM] | -3 | -4 | 2 | -2 | -1
CCNC(=O)C[C@H]1CC[C@H]2[C@@H](COC[C@@H](O)CN2Cc2ccc(Cl)c(Cl)c2)O1 | nt | 105* | -3 | -3 | -11 | -2
